23 molecules from ChEMBL document CHEMBL3425486, “Lathyrol diterpenes as modulators of P-glycoprotein dependent multidrug resistance: structure-activity relationship studies on Euphorbia factor L3 derivatives” (J Med Chem, 2015) can be followed below.

A short description of series [1]: Cytotoxicity against human MCF7/ADR cells assessed as reduction in cell viability after 48 hrs by SRB colorimetric assay. It is filed as functional, cell-based. The following applies: NCI/ADR-RES. The essentials: (§1)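 MCF-7 from ATCC and its stepwise ADR-selected resistant subline, grown in RPMI-1640 with 10% FBS and penicillin/streptomycin at 37 °C, 5% CO2. 1 × 10^4 cells/well exposed to graded compound concentrations for 48 h. Cells fixed with 10% TCA, stained with 0.4% SRB in 1% acetic acid, dye extracted with 10 mM Tris base, OD read at 490 nm. Taxol positive control.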
Background: In SRB staining, fixed cells bind dye roughly in proportion to their protein.

The test system of the next series is MCF7. The series is described as follows: Cytotoxicity against human MCF7 cells assessed as reduction in cell viability after 48 hrs by SRB colorimetric assay. It is filed as functional, cell-based. The following applies: MCF7, 48 h. The essentials:
as §1

Series [2] has as its target T1, ATP-dependent translocase ABCB1 (Homo sapiens, UniProt P08183). The series is described as follows: Inhibition of P-gp in human MCF7/ADR cells assessed as reversal of multidrug resistance by measuring relative enhancement intensity for adriamycin-induced cytotoxicity at 10 uM after 48 hrs by SRB colorimetric assay. Also on record: scale not given: the % may be the effect or the level left. To be noted: nci/adr-res. It is filed as cell-based.

The next series relates to NCI/ADR-RES. The series is described as follows: Inhibition of P-gp in human MCF7/ADR cells assessed as reversal of multidrug resistance at 10 uM by measuring ratio of EC50(adriamycin)/EC50(adriamycin + compound) after 48 hrs by SRB colorimetric assay. It is filed as cell-based.
A short description of series [3]: Inhibition of P-gp in human MCF7/ADR cells assessed as reversal of multidrug resistance at 10 uM by measuring EC50 for adriamycin-induced cytotoxicity after 48 hrs by SRB colorimetric assay. To be noted: nci/adr-res.
The target of series [4] is T1, ATP-dependent translocase ABCB1. The series can be described thus: Inhibition of P-gp in human MCF7/ADR cells assessed as forward scatter count of cells at 20 uM pre-treated for 1 hr at 37 degC followed by incubation with Rh123 for 1 hr by flow cytometry (reference value: 142.5 No unit). It is filed as cell-based. The following applies: nci/adr-res. For orientation: Flow cytometry measures light scatter and fluorescence of single cells or particles in a stream.

Series [5] shares this target. The series can be described thus: Inhibition of P-gp in human MCF7/ADR cells assessed as mean fluorescence intensity of cells at 20 uM pre-treated for 1 hr at 37 degC followed by incubation with Rh123 for 1 hr by flow cytometry (reference value: 108.1 +/- 43.9 No unit). It is filed as cell-based. To be noted: nci/adr-res.
Series [6] shares this target. The series can be described thus: Inhibition of P-gp in human MCF7/ADR cells assessed as side scatter count of cells at 20 uM pre-treated for 1 hr at 37 degC followed by incubation with Rh123 for 1 hr by flow cytometry (reference value: 100.6 No unit). It is filed as cell-based. To be noted: nci/adr-res.
Series [7] has the same target. The series is described as follows: Inhibition of P-gp in human MCF7/ADR cells assessed as peak fluorescence intensity of cells at 20 uM pre-treated for 1 hr at 37 degC followed by incubation with Rh123 for 1 hr by flow cytometry (reference value: 87.3 No unit). It is filed as cell-based. To be noted: nci/adr-res.

The structures appear in SMILES notation.

T1 sequence (P08183 whole entry): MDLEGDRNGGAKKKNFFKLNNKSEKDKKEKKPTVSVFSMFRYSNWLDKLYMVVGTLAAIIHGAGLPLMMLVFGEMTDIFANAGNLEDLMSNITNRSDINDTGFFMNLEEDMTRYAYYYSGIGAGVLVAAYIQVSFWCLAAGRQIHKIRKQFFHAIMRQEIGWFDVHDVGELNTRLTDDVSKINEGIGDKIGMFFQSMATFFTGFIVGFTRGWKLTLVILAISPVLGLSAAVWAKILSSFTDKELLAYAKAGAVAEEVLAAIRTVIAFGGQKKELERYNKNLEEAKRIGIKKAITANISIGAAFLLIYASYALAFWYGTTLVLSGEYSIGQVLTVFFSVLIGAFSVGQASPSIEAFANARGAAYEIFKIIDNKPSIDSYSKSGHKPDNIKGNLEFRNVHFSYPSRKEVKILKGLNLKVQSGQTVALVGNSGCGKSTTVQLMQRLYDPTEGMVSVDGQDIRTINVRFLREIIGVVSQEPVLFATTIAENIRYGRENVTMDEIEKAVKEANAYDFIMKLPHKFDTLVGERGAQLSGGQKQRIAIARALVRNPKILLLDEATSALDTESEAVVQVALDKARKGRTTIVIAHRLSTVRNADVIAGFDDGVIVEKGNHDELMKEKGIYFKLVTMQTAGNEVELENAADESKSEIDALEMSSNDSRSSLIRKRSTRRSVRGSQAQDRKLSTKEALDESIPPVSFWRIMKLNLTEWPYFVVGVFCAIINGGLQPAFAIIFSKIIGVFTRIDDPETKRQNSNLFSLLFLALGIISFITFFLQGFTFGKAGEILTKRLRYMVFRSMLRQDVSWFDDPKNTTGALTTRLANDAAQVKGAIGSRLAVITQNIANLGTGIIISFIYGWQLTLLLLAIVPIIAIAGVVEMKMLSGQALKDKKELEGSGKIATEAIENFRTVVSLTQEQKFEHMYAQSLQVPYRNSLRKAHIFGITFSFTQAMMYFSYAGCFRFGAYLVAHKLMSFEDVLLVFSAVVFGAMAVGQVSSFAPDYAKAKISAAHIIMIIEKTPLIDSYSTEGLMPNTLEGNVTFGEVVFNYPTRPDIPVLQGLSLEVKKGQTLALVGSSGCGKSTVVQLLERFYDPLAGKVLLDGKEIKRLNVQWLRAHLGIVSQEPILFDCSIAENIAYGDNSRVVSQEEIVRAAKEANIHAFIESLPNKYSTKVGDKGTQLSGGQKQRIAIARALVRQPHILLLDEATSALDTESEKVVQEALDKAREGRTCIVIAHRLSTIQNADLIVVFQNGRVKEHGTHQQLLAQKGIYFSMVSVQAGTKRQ

The IC50 is the point on the concentration scale where inhibition reaches its midpoint. As usually defined, the EC50 is the concentration that produces a half-maximal response. `C=C1CC[C@H]2[C@@H]([C@@H]3O[C@]4(C[C@H](C)[C@H](OC(=O)/C=C/c5ccccc5)[C@@H]4[C@H]1OC(=O)/C=C/c1ccccc1)C(=O)[C@H]3C)C2(C)C`: the 50% inhibitory concentration (IC50) is over 100 µM in series [1] and 64.2 µM in the series with MCF7. The Activity in series [2] is recorded as 2.1%. The Ratio EC50 in the series with NCI/ADR-RES was 3.6. Moreover, the EC50 in series [3] was 9.68 µM.
The corresponding values for `C=C1CC[C@H]2[C@@H](/C=C(\C)C(=O)[C@@]3(O)C[C@H](C)[C@H](OC(=O)CCC)[C@@H]3[C@H]1OC(=O)CCC)C2(C)C` are 50.9 µM, 18.5 µM, 4%, 2.4 and 14.49 µM.
For the molecule `C=C1CC[C@H]2[C@@H](/C=C(\C)C(=O)[C@@]3(O)C[C@H](C)[C@H](OC(=O)CC)[C@@H]3[C@H]1OC(=O)Cc1ccccc1)C2(C)C`, the results for the IC50 (in series [1]; with MCF7) were 76 µM and 9.57 µM, respectively. The Activity in [2] came to 9.3%. For the same molecule, the Ratio EC50 in the series on NCI/ADR-RES is 8.1.
For `C=C1CC[C@H]2[C@@H](/C=C(\C)C(=O)[C@@]3(O)C[C@H](C)[C@H](OC(=O)Cc4cccc5ccccc45)[C@@H]3[C@H]1OC(=O)Cc1cccc3ccccc13)C2(C)C`, the figures for the IC50 (in series [1]; in the series with MCF7) were over 100 µM and 13.4 µM, respectively. Also, the Activity in [2] stood at 10.1%. In addition, the Ratio EC50 in the series with NCI/ADR-RES was 1.4.
The corresponding values for `C=C1CC[C@H]2[C@@H](/C=C(\C)C(=O)[C@@]3(O)C[C@H](C)[C@H](OC(=O)Cc4ccccc4)[C@@H]3[C@H]1OC(=O)Cc1ccccc1)C2(C)C` are 36.3 µM, 8.93 µM, 9.5% and 2.6.
For `C=C1CC[C@H]2[C@@H](/C=C(\C)C(=O)[C@@]3(O)C[C@H](C)[C@H](O)[C@@H]3[C@H]1OC(C)=O)C2(C)C`, in that order: 80.7 µM, 26.6 µM, 7.1% and 1.9.
`C=C1CC[C@H]2[C@@H](/C=C(\C)C(=O)[C@@]3(O)C[C@H](C)[C@H](O)[C@@H]3[C@H]1OC(=O)CC(C)C)C2(C)C`: the IC50 stood at 60.8 µM in series [1] and 14.8 µM with MCF7. Moreover, the Activity in [2] was determined as 4.7%. The Ratio EC50 in the series on NCI/ADR-RES worked out at 4.1.
As for `C=C1CC[C@H]2[C@@H]([C@@H]3O[C@]4(C[C@H](C)[C@H](OC(=O)c5ccccc5)[C@@H]4[C@H]1OC(=O)c1ccccc1)C(=O)[C@H]3C)C2(C)C`, the concentration for half-maximal inhibition (IC50) in series [1] is over 100 µM; in the series with MCF7 it was 34.9 µM. In addition, in series [2], the Activity is recorded as 4.3%. Moreover, the Ratio EC50 in the series on NCI/ADR-RES was 1.7. In series [3], the EC50 was found to be 20.49 µM.
On to `C=C1CC[C@H]2[C@@H](/C=C(\C)C(=O)[C@@]3(O)C[C@H](C)[C@H](OC(=O)c4ccccc4)[C@@H]3[C@H]1OC(=O)Cc1cccc3ccccc13)C2(C)C`, for which the IC50 in series [1] was over 100 µM; in the series with MCF7, 4.16 µM. Besides, in series [2], the Activity stood at 11.1%. In addition, the Ratio EC50 with NCI/ADR-RES is 4.
Consider `C=C1CC[C@H]2[C@@H](/C=C(\C)C(=O)[C@@]3(O)C[C@H](C)[C@H](O)[C@@H]3[C@H]1OC(=O)Cc1ccccc1)C2(C)C`, for which the IC50 in [1] was 42.9 µM; in the series on MCF7 it was 14.8 µM. The Activity in [2] is listed as 9.6%. In the series on NCI/ADR-RES, the Ratio EC50 came out at 7.4.
The corresponding values for `C=C1CC[C@H]2[C@@H](/C=C(\C)C(=O)[C@@]3(O)C[C@H](C)[C@H](O)[C@@H]3[C@H]1OC(=O)c1ccccc1)C2(C)C` are 55.3 µM, 11.6 µM, 7.5% and 1.5.
Regarding `COc1ccc(CCN(C)CCCC(C#N)(c2ccc(OC)c(OC)c2)C(C)C)cc1OC` (stereo not given), the Activity is on record as 8.4% in [2], 137.4 in series [4], 92.2 in series [6] and 157.1 in [7]. For the same molecule, the Flu intensity in series [5] is 170. For the same molecule, the Ratio EC50 with NCI/ADR-RES stood at 7.1.
`C=C1CC[C@H]2[C@@H](/C=C(\C)C(=O)[C@@]3(O)C[C@H](C)[C@H](O)[C@@H]3[C@H]1OC(=O)CCCCC)C2(C)C`: the IC50 in series [1] is 46.1 µM; with MCF7 it was 18.1 µM. In addition, the Activity in series [2] is 9.1%. In addition, the Ratio EC50 with NCI/ADR-RES came to 3. In series [3], the EC50 stood at 11.45 µM.
Consider `C=C1CC[C@H]2[C@@H](/C=C(\C)C(=O)[C@@]3(O)C[C@H](C)[C@H](O)[C@@H]3[C@H]1OC(=O)CCc1ccccc1)C2(C)C`, for which the half-maximal inhibitory concentration (IC50) turned out to be 23.4 µM in series [1] and 11 µM in the series on MCF7. Besides, the Activity in series [2] is on record as 11.6%. In addition, the Ratio EC50 with NCI/ADR-RES was determined as 3.5.
With `C=C1CC[C@H]2[C@@H](/C=C(\C)C(=O)[C@@]3(O)C[C@H](C)[C@H](OC(=O)CC)[C@@H]3[C@H]1OC(=O)c1ccccc1)C2(C)C`, the IC50 in series [1] stood at 63.3 µM; in the series on MCF7, 8.47 µM. Moreover, the Activity in [2] was 12.1%. Besides, in the series on NCI/ADR-RES, the Ratio EC50 is 8.2. The concentration giving a half-maximal response (EC50) in series [3] amounted to 4.22 µM.
`C=C1CC[C@H]2[C@@H](/C=C(\C)C(=O)[C@@]3(O)C[C@H](C)[C@H](O)[C@@H]3[C@H]1OC(=O)CC)C2(C)C`: the figures for the IC50 (in [1]; with MCF7) were 53.5 µM and 32.1 µM, respectively. Moreover, the Activity in series [2] is on record as 11.3%. Besides, the Ratio EC50 with NCI/ADR-RES was 2.3.
With `C=C1CC[C@H]2[C@@H]([C@@H]3O[C@]4(C[C@H](C)[C@H](OC(=O)CCc5ccccc5)[C@@H]4[C@H]1OC(=O)CCc1ccccc1)C(=O)[C@H]3C)C2(C)C`, the 50% inhibitory concentration (IC50) in series [1] is over 100 µM; with MCF7, 46.8 µM. For the same molecule, the Activity in series [2] is 6.9%. For the same molecule, the Ratio EC50 in the series on NCI/ADR-RES was determined as 1.2.
For `C=C1CC[C@H]2[C@@H](/C=C(\C)C(=O)[C@@]3(O)C[C@H](C)[C@H](O)[C@@H]3[C@H]1OC(=O)C(C)C)C2(C)C`, in that order: 66.3 µM, 17 µM, 10.1% and 3.2.
As for `C=C1CC[C@H]2[C@@H](/C=C(\C)C(=O)[C@@]3(O)C[C@H](C)[C@H](O)[C@@H]3[C@H]1OC(=O)CCCC)C2(C)C`, the half-maximal inhibitory concentration (IC50) came to 57.9 µM in series [1] and 13.1 µM in the series on MCF7. Besides, the Activity in [2] is listed as 0.1%. Besides, the Ratio EC50 in the series on NCI/ADR-RES worked out at 0.8.
For `C=C1CC[C@H]2[C@@H](/C=C(\C)C(=O)[C@@]3(O)C[C@H](C)[C@H](OC(C)=O)[C@@H]3[C@H]1OC(C)=O)C2(C)C`, in that order: 41 µM, 21.6 µM, 4.7% and 4.1.
With `C=C1CC[C@H]2[C@@H](/C=C(\C)C(=O)[C@@]3(O)C[C@H](C)[C@H](OC(=O)CCCCC)[C@@H]3[C@H]1OC(=O)CCCCC)C2(C)C`, the half-maximal inhibitory concentration (IC50) was over 100 µM in [1] and 47.1 µM in the series with MCF7. Also, the Activity in series [2] is on record as 5.8%. In addition, the Ratio EC50 in the series with NCI/ADR-RES was 1.9. In series [3], the EC50 stood at 18.51 µM.
Consider `C=C1CC[C@H]2[C@@H](/C=C(\C)C(=O)[C@@]3(O)C[C@H](C)[C@H](O)[C@@H]3[C@H]1OC(=O)/C=C/c1ccccc1)C2(C)C`, for which the concentration for half-maximal inhibition (IC50) in series [1] stood at 58.8 µM; with MCF7, 8.24 µM. In [2], the Activity is listed as 9.1%. Further, the Ratio EC50 in the series on NCI/ADR-RES amounted to 2.7.
For `C=C1CC[C@H]2[C@@H]([C@@H]3O[C@]4(C[C@H](C)[C@H](OC(=O)CCc5ccccc5)[C@@H]4[C@H]1OC(=O)CCc1ccccc1)C(=O)[C@@H]3C)C2(C)C`, in that order: 40.1 µM, 14.2 µM, 8.3% and 1.6.
